The values that follow come from ChEMBL document CHEMBL2010648, “Discovery of novel anti-inflammatory drug-like compounds by aligning in silico and in vivo screening: the nitroindazolinone chemotype” (Eur J Med Chem, 2011).

Each structure is given as a SMILES string.

The subject of one data set is J774. Kind of data set: Cytotoxicity against mouse J774 cells at 10 ug/mL after 24 hrs by MTT assay. It is filed as functional.
Conditions: not given
In a few lines: (§1)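 J774 macrophages in RPMI-1640 with 20% heat-inactivated FCS were seeded at 70,000 cells/well and allowed to attach for 24 h at 37 °C. They were exposed to compounds for 24 h (final DMSO ≤0.2%), then given MTT 0.4 mg/mL for 60 min; formazan was dissolved in DMSO and read at OD595. %Cytotoxicity was calculated against growth controls, corrected for compound-in-medium blanks. Each concentration was tested three times, in duplicate assays.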
In turn, `O=[N+]([O-])c1ccc2[nH]nc(OCc3ccccc3Cl)c2c1` had an Activity of 9.4%.
On to `Cn1c(=O)c2cc([N+](=O)[O-])ccc2n1Cc1ccccc1`, for which the Activity was 43.9%.
On to `Cn1c2ccc([N+](=O)[O-])cc2c(=O)n1Cc1ccccc1`, for which the Activity turned out to be 21%.

The next data set deals with J774. Kind of data set: Cytotoxicity against mouse J774 cells at 1 ug/mL after 24 hrs by MTT assay. The data set is classed as functional.
Conditions: not given
The gist of the method: as §1
In turn, `O=[N+]([O-])c1ccc2[nH]nc(OCc3ccccc3Cl)c2c1` registered an Activity of 4.4%.
The same measure, in the same setting: the same measure for `Cn1c(=O)c2cc([N+](=O)[O-])ccc2n1Cc1ccccc1`: 32.8%; for `Cn1c2ccc([N+](=O)[O-])cc2c(=O)n1Cc1ccccc1`: 11.5%.

The species entered for the next data set is Danio rerio. The data set is described as follows: Antiinflammatory activity in transgenic zebrafish larvae harboring Fli-1 gene assessed as LPS-stimulated leukocyte migration to injury zone of tail transected larvae at 100 uM after 20 to 22 hrs by microscopy. It is filed as functional.
Conditions: not given
The gist of the method:
(§2)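 Transgenic fli-1:EGFP zebrafish were reared in E3 at 28 °C, with PTU added at 20 hpf. Compounds were dissolved in DMSO and diluted in Danieau's, with final DMSO ≤1%. Ten 4-dpf larvae per group were pretreated for 1 h, anaesthetised with tricaine and tail-transected. They were then incubated with compound plus LPS for 20–22 h, fixed in 4% PFA and stained with Leucognost. Leukocyte migration to the tail tip was scored microscopically as relative leukocyte migration. Run in triplicate.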
Turning to `O=[N+]([O-])c1ccc2c(c1)CC([O-])=N[N+]21CCCCC1`, the Ratio is recorded as 0.81.
As for `O=C(NN1Cc2ccccc2C1)c1cc([N+](=O)[O-])ccc1Cl`, the Ratio came out at 0.7.
For the molecule `O=C(Cc1cc([N+](=O)[O-])ccc1F)NN1Cc2ccccc2C1`, the Ratio came to 0.5.
The same measure, in the same setting: the figure for `O=c1c2cc([N+](=O)[O-])ccc2[nH]n1Cc1ccccc1` is 0.39.
With `O=c1c2cc([N+](=O)[O-])ccc2[nH]n1Cc1ccccn1`, the Ratio is 0.66.
Take `O=c1[nH]n(Cc2ccccn2)c2ccc([N+](=O)[O-])cc12`: the Ratio is reported as 0.59.
On the same count and under the same terms, the same measure for `O=c1[nH]n(Cc2ccccc2O)c2ccc([N+](=O)[O-])cc12`: 0.27.

The species named for another data set is Mus musculus. Kind of data set: Inhibition of MPO activity in TPA-induced Swiss mouse ear tissue homogenates after 3 mins relative to control. It is filed as functional, organism-based. Further details: concentration or dose not given beside the values.
Conditions: not given
The gist of the method: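 Ear tissue was homogenised at 0 °C in 80 mM phosphate buffer with 0.5% HTAB, then centrifuged at 10300g for 20 min at 4 °C. Supernatant, in triplicate, was mixed with phosphate buffer (pH 5.4) and H2O2. The reaction was started with TMB in 8% DMF, run 3 min at 37 °C and stopped with NaOAc/HOAc pH 3.0. A630 was read, and inhibition % was calculated versus the vehicle group.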
As usually defined, the inhibition is the drop in the measured response relative to a control, in per cent. As for `O=[N+]([O-])c1ccc2[nH]nc(OCc3ccccc3Cl)c2c1`, the inhibition was 63%.
In the case of `Cn1c(=O)c2cc([N+](=O)[O-])ccc2n1Cc1ccccc1`, the inhibition worked out at 56%.
As for `O=c1[nH]n(Cc2ccccc2F)c2ccccc12`, the inhibition is -3%.
Same read-out and setting: the figure for `Cn1c2ccc([N+](=O)[O-])cc2c(=O)n1Cc1ccccc1` is 67%.

The species named for the next data set is Danio rerio. Kind of data set: Antiinflammatory activity in transgenic zebrafish larvae harboring Fli-1 gene assessed as LPS-stimulated leukocyte migration to injury zone of tail transected larvae at 3 uM after 20 to 22 hrs by microscopy. The data set is classed as functional.
Conditions: not given
The gist of the method:
as §2
Take `O=[N+]([O-])c1ccc2[nH]nc(OCc3ccccc3Cl)c2c1`: the Ratio stood at 0.65.
Same read-out and setting: the same measure for `Cn1c(=O)c2cc([N+](=O)[O-])ccc2n1Cc1ccccc1`: 0.6; for `O=[N+]([O-])c1ccc2c(c1)c(OCc1ccccc1)nn2Cc1ccccc1`: 0.75.
With `CN(C)CCCOc1nn(Cc2ccccc2F)c2ccc([N+](=O)[O-])cc12`, the Ratio is given as 0.74.
Take `O=c1c2cc([N+](=O)[O-])ccc2n2n1Cc1ccccc1C2`: the Ratio worked out at 0.54.
On to `O=c1[nH]n(Cc2ccccc2F)c2ccccc12`, for which the Ratio is 0.46.
On to `Cn1c2ccc([N+](=O)[O-])cc2c(=O)n1Cc1ccccc1`, for which the Ratio amounted to 0.67.

A further data set concerns Mus musculus. The data set is described as follows: Antiinflammatory activity against TPA-induced ear edema in Swiss mouse assessed as inhibition of increase in ear weight at 0.5 mg/ear administered topically measured after 4 hrs relative to control.
Conditions: not given
It is filed as functional. In a few lines: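 Female Swiss mice (25–30 g, groups of six) received TPA in acetone topically on the right ear, with the left ear as control. Compound in acetone was applied at the same time. After 4 h, 6 mm punches from both ears were weighed. Oedema was taken as the weight difference between ears, and inhibition % was calculated versus the vehicle group. Mean ± SEM, Dunnett's test.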
Turning to `O=[N+]([O-])c1ccc2[nH]nc(OCc3ccccc3Cl)c2c1`, the “inhibition (INH)” value turned out to be 91%.
In the case of `Cn1c(=O)c2cc([N+](=O)[O-])ccc2n1Cc1ccccc1`, the “inhibition (INH)” value came out at 97%.
Turning to `O=c1[nH]n(Cc2ccccc2F)c2ccccc12`, the “inhibition (INH)” value stood at 32%.
Still for that read-out and setting: the same measure for `Cn1c2ccc([N+](=O)[O-])cc2c(=O)n1Cc1ccccc1`: 104%.

The species entered for the next data set is Danio rerio. Kind of data set: Antiinflammatory activity in transgenic zebrafish larvae harboring Fli-1 gene assessed as LPS-stimulated leukocyte migration to injury zone of tail transected larvae at 10 uM after 20 to 22 hrs by microscopy.
Conditions: not given
It is filed as functional. The gist of the method:
as §2
As for `O=[N+]([O-])c1ccc2[nH]nc(OCc3ccccc3Cl)c2c1`, the Ratio is given as 0.41.
Take `Cn1c(=O)c2cc([N+](=O)[O-])ccc2n1Cc1ccccc1`: the Ratio is reported as 0.46.
Still for that read-out and setting: the same measure for `O=[N+]([O-])c1ccc2c(c1)c(OCc1ccccc1)nn2Cc1ccccc1`: 0.73; for `O=[N+]([O-])c1ccc2c(c1)CC([O-])=N[N+]21CCCCC1`: 0.86.
On to `CN(C)CCCOc1nn(Cc2ccccc2F)c2ccc([N+](=O)[O-])cc12`, for which the Ratio amounted to 0.89.
For the molecule `O=c1c2cc([N+](=O)[O-])ccc2n2n1Cc1ccccc1C2`, the Ratio is on record as 0.29.
Turning to `O=C(NN1Cc2ccccc2C1)c1cc([N+](=O)[O-])ccc1Cl`, the Ratio came to 0.93.
Same read-out and setting: the same measure for `O=C(Cc1cc([N+](=O)[O-])ccc1F)NN1Cc2ccccc2C1`: 0.89; for `O=c1[nH]n(Cc2ccccc2F)c2ccccc12`: 0.25.
On the same count and under the same terms, the figure for `O=c1c2cc([N+](=O)[O-])ccc2[nH]n1Cc1ccccc1` is 0.81; for `Cn1c2ccc([N+](=O)[O-])cc2c(=O)n1Cc1ccccc1` it is 0.63; for `O=c1c2cc([N+](=O)[O-])ccc2[nH]n1Cc1ccccn1` it is 0.94.
As for `O=c1[nH]n(Cc2ccccn2)c2ccc([N+](=O)[O-])cc12`, the Ratio is reported as 0.83.
Consider `O=c1[nH]n(Cc2ccccc2O)c2ccc([N+](=O)[O-])cc12`, for which the Ratio is given as 0.86.

The species entered for a further data set is Danio rerio. Kind of data set: Antiinflammatory activity in transgenic zebrafish larvae harboring Fli-1 gene assessed as LPS-stimulated leukocyte migration to injury zone of tail transected larvae at 1 uM after 20 to 22 hrs by microscopy.
Conditions: not given
The data set is classed as functional. In a few lines:
as §2
`O=[N+]([O-])c1ccc2[nH]nc(OCc3ccccc3Cl)c2c1`: the Ratio amounted to 0.62.
On the same count and under the same terms, the figure for `O=[N+]([O-])c1ccc2c(c1)c(OCc1ccccc1)nn2Cc1ccccc1` is 0.94; for `O=c1c2cc([N+](=O)[O-])ccc2n2n1Cc1ccccc1C2` it is 0.56.

The species entered for another data set is Danio rerio. Kind of data set: Antiinflammatory activity in transgenic zebrafish larvae harboring Fli-1 gene assessed as LPS-stimulated leukocyte migration to injury zone of tail transected larvae at 30 uM after 20 to 22 hrs by microscopy. It is filed as functional.
Conditions: not given
In a few lines: as §2
Turning to `Cn1c(=O)c2cc([N+](=O)[O-])ccc2n1Cc1ccccc1`, the Ratio worked out at 0.26.
Still for that read-out and setting: the same measure for `O=[N+]([O-])c1ccc2c(c1)CC([O-])=N[N+]21CCCCC1`: 0.89; for `CN(C)CCCOc1nn(Cc2ccccc2F)c2ccc([N+](=O)[O-])cc12`: 0.97.
Still for that read-out and setting: the same measure for `O=C(NN1Cc2ccccc2C1)c1cc([N+](=O)[O-])ccc1Cl`: 0.93; for `O=C(Cc1cc([N+](=O)[O-])ccc1F)NN1Cc2ccccc2C1`: 0.87.
Still for that read-out and setting: the figure for `O=c1[nH]n(Cc2ccccc2F)c2ccccc12` is 0.17; for `O=c1c2cc([N+](=O)[O-])ccc2[nH]n1Cc1ccccc1` it is 0.65; for `Cn1c2ccc([N+](=O)[O-])cc2c(=O)n1Cc1ccccc1` it is 0.27.
For the molecule `O=c1c2cc([N+](=O)[O-])ccc2[nH]n1Cc1ccccn1`, the Ratio is given as 0.62.
Still for that read-out and setting: the same measure for `O=c1[nH]n(Cc2ccccn2)c2ccc([N+](=O)[O-])cc12`: 0.74.
Still for that read-out and setting: the figure for `O=c1[nH]n(Cc2ccccc2O)c2ccc([N+](=O)[O-])cc12` is 0.61.

For another data set, the species on record is Danio rerio. The data set is described as follows: Toxicity in transgenic zebrafish larvae harboring Fli-1 gene assessed as maximum tolerated dosage after 24 hrs. It is filed as organism-based. Particulars: in vivo. In a few lines:
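Fertilized eggs of the fli-1:EGFP line reared in E3 embryo medium at 28 °C, with PTU added at 20 hpf to block pigmentation. Compounds were dissolved in DMSO and diluted in Danieau's 0.3X, final DMSO ≤1%. Larvae at 4 dpf, 5 per well, were exposed for 24 h to 10, 30 and 100 (highest) concentrations and checked by light microscopy at 5 dpf. MTC is the highest concentration giving no death or toxicity signs.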
Take `O=[N+]([O-])c1ccc2[nH]nc(OCc3ccccc3Cl)c2c1`: the MTD was 10 µM.
The same measure, in the same setting: the figure for `Cn1c(=O)c2cc([N+](=O)[O-])ccc2n1Cc1ccccc1` is 30 µM; for `O=[N+]([O-])c1ccc2c(c1)c(OCc1ccccc1)nn2Cc1ccccc1` it is 10 µM.
For `O=[N+]([O-])c1ccc2c(c1)CC([O-])=N[N+]21CCCCC1`, the MTD is more than 100 µM.
On the same count and under the same terms, the same measure for `CN(C)CCCOc1nn(Cc2ccccc2F)c2ccc([N+](=O)[O-])cc12`: 30 µM; for `O=c1c2cc([N+](=O)[O-])ccc2n2n1Cc1ccccc1C2`: 10 µM; for `O=C(NN1Cc2ccccc2C1)c1cc([N+](=O)[O-])ccc1Cl`: more than 100 µM.
The same measure, in the same setting: the same measure for `O=C(Cc1cc([N+](=O)[O-])ccc1F)NN1Cc2ccccc2C1`: more than 100 µM.
Same read-out and setting: the same measure for `O=c1[nH]n(Cc2ccccc2F)c2ccccc12`: 30 µM; for `O=c1c2cc([N+](=O)[O-])ccc2[nH]n1Cc1ccccc1`: more than 100 µM.
As for `Cn1c2ccc([N+](=O)[O-])cc2c(=O)n1Cc1ccccc1`, the MTD came out at 30 µM.
The same measure, in the same setting: the figure for `O=c1c2cc([N+](=O)[O-])ccc2[nH]n1Cc1ccccn1` is more than 100 µM; for `O=c1[nH]n(Cc2ccccn2)c2ccc([N+](=O)[O-])cc12` it is more than 100 µM; for `O=c1[nH]n(Cc2ccccc2O)c2ccc([N+](=O)[O-])cc12` it is more than 100 µM.

For a further data set, the system named is J774. Kind of data set: Cytotoxicity against mouse J774 cells at 100 ug/mL after 24 hrs by MTT assay. The data set is classed as functional.
Conditions: not given
In a few lines: as §1
A general note: Formazan colour is commonly taken as a measure of viable cells.
Turning to `O=[N+]([O-])c1ccc2[nH]nc(OCc3ccccc3Cl)c2c1`, the Activity was 96.4%.
On the same count and under the same terms, the same measure for `Cn1c(=O)c2cc([N+](=O)[O-])ccc2n1Cc1ccccc1`: 58.4%; for `Cn1c2ccc([N+](=O)[O-])cc2c(=O)n1Cc1ccccc1`: 57.5%.
